Measurements: ChEMBL document CHEMBL3120154, “2-[N-Alkyl(R-phenyl)-aminomethyl]-3-phenyl-7-trifluoromethylquinoxalines as anticancer agents inhibitors of folate enzymes” (Eur J Med Chem, 2014)
Calls of active or inactive are those of the source. No cut-off for these calls is given here.

Experiments:
MCF7 [1] = test: Cytotoxicity against human MCF7 cells assessed as cell growth at 10^-5 M after 48 hrs by alamar blue assay relative to untreated control; assay type: functional; settings: MCF7, 48 h, read-out: Activity
In short: (§1)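 Three-cell-line prescreen. Each line was inoculated and preincubated on a microtiter plate, then the agent was added at a single concentration (10^-4 or 10^-5 M) and incubated 48 h. Endpoint was measured with alamar blue, and growth is reported as a percentage of untreated control cells.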

NCI-H460 [2] = test: Cytotoxicity against human NCI-H460 cells assessed as cell growth at 10^-5 M after 48 hrs by alamar blue assay relative to untreated control; assay type: functional; settings: NCI-H460, 48 h, read-out: Activity; in short: as §1
SF-268 [3] = test: Cytotoxicity against human SF268 cells assessed as cell growth at 10^-5 M after 48 hrs by alamar blue assay relative to untreated control; assay type: functional; settings: SF-268, 48 h, read-out: Activity
In short: (§2)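 Three-cell-line prescreen at NCI. Each line was seeded and pre-incubated, then given a single concentration (10^-4 or 10^-5 M) and incubated for 48 h. The end-point was alamar blue. The value is percent growth of treated cells versus untreated control cells, with negative numbers indicating cell kill.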

Dihydrofolate reductase = target: T1, Dihydrofolate reductase (Homo sapiens, UniProt P00374); test: Competitive inhibition of human dihydrofolate reductase by spectrophotometry
T1 sequence (P00374 whole entry): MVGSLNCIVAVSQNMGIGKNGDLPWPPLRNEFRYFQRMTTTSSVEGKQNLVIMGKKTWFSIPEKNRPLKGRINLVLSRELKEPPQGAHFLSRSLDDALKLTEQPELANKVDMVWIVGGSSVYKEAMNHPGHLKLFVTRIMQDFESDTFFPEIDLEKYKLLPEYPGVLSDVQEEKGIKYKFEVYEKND

NCI-H460 [4] = test: Cytotoxicity against human NCI-H460 cells assessed as cell growth at 10^-4 M after 48 hrs by alamar blue assay relative to untreated control; assay type: functional; settings: NCI-H460, 48 h, read-out: Activity; in short: as §1
SF-268 [5] = test: Cytotoxicity against human SF268 cells assessed as cell growth at 10^-4 M after 48 hrs by alamar blue assay relative to untreated control; assay type: functional; settings: SF-268, 48 h, read-out: Activity; in short: as §2
MCF7 [6] = test: Cytotoxicity against human MCF7 cells assessed as cell growth at 10^-4 M after 48 hrs by alamar blue assay relative to untreated control; assay type: functional; settings: MCF7, 48 h, read-out: Activity; in short: as §1
[7] = target: Dihydrofolate reductase (Homo sapiens) (UniProt P00374); test: Competitive inhibition of human dihydrofolate reductase at 10 uM by spectrophotometry
Thymidylate synthase = Thymidylate synthase (Homo sapiens, UniProt P04818); test: Competitive inhibition of human thymidylate synthase by spectrophotometry

| SMILES | growth at 10 µM (MCF7 [1]) | growth at 10 µM (NCI-H460 [2]) | growth at 10 µM (SF-268 [3]) | Ki (Dihydrofolate reductase) | growth at 100 µM (NCI-H460 [4]) | growth at 100 µM (SF-268 [5]) | growth at 100 µM (MCF7 [6]) | inhibition [7] | Ki (Thymidylate synthase) |
| --- | --- | --- | --- | --- | --- | --- | --- | --- | --- |
| CCN(Cc1nc2cc(C(F)(F)F)ccc2nc1-c1ccccc1)c1ccc(F)cc1 | 103% | 92% | 102% | 3 µM | – | – | – | – | – |
| CCN(Cc1nc2cc(C(F)(F)F)ccc2nc1-c1ccccc1)c1ccc(F)c(F)c1 | 73% | 81% | 94% | 5 µM | – | – | – | – | – |
| CN(Cc1nc2cc(C(F)(F)F)ccc2nc1-c1ccccc1)c1ccc(F)cc1 | – | – | – | 5 µM | 119% | 125% | 180% | – | – |
| CCN(Cc1nc2cc(C(F)(F)F)ccc2nc1-c1ccccc1)c1ccc(OC(F)(F)F)cc1 | – | – | – | 5 µM | 83% | 85% | 61% | – | – |
| C#CCN(Cc1nc2cc(C(F)(F)F)ccc2nc1-c1ccccc1)c1ccc(OC)c(OC)c1 | – | – | – | 3 µM | 80% | 109% | 119% | – | – |
| C#CCN(Cc1nc2cc(C(F)(F)F)ccc2nc1-c1ccccc1)c1ccc(Cl)cc1 | – | – | – | 4 µM | 85% | 84% | 67% | – | – |
| C#CCN(Cc1nc2cc(C(F)(F)F)ccc2nc1-c1ccccc1)c1ccc(CC(=O)OCC)cc1 | – | – | – | 3 µM | 115% | 111% | 106% | – | – |
| COc1ccc(N(C)Cc2nc3cc(C(F)(F)F)ccc3nc2-c2ccccc2)cc1OC | – | – | – | 8 µM | 88% | 103% | 54% | – | – |
| CN(Cc1nc2cc(C(F)(F)F)ccc2nc1-c1ccccc1)c1ccc(OC(F)(F)F)cc1 | – | – | – | 3 µM | – | – | – | – | – |
| CN(Cc1nc2cc(C(F)(F)F)ccc2nc1-c1ccccc1)c1ccc(Cl)cc1 | 109% | 118% | 108% | 5 µM | – | – | – | – | – |
| COc1ccc(N(C)Cc2nc3cc(C(F)(F)F)ccc3nc2-c2ccccc2)cc1 | – | – | – | 3 µM | 125% | 107% | 105% | – | – |
| CCN(Cc1nc2cc(C(F)(F)F)ccc2nc1-c1ccccc1)c1cc(OC)c(OC)c(OC)c1 | – | – | – | 6 µM | – | – | – | – | – |
| CCOC(=O)Cc1ccc(N(C)Cc2nc3cc(C(F)(F)F)ccc3nc2-c2ccccc2)cc1 | – | – | – | – | 125% | 107% | 105% | inactive | – |
| CCN(Cc1nc2cc(C(F)(F)F)ccc2nc1-c1ccccc1)c1ccc(C)cc1 | – | – | – | 4 µM | – | – | – | – | – |
| CCOC(=O)CC[C@H](NC(=O)c1ccc(N(CC)Cc2nc3cc(C(F)(F)F)ccc3nc2-c2ccccc2)cc1)C(=O)OCC | – | – | – | 4 µM | – | – | – | – | – |
| Cc1ccc(N(C)Cc2nc3cc(C(F)(F)F)ccc3nc2-c2ccccc2)cc1 | 115% | 116% | 121% | 11 µM | – | – | – | – | – |
| C#CCN(Cc1nc2cc(C(F)(F)F)ccc2nc1-c1ccccc1)c1cc(OC)c(OC)c(OC)c1 | – | – | – | 4 µM | 104% | 102% | 64% | – | 5 µM |
| CN(Cc1nc2cc(C(F)(F)F)ccc2nc1-c1ccccc1)c1ccc(F)c(F)c1 | 114% | 88% | 97% | 4 µM | – | – | – | – | 0.27 µM |
| C#CCN(Cc1nc2cc(C(F)(F)F)ccc2nc1-c1ccccc1)c1ccc(OC)cc1 | – | – | – | 3 µM | 98% | 103% | 82% | – | – |
| CCN(Cc1nc2cc(C(F)(F)F)ccc2nc1-c1ccccc1)c1ccc(Cl)cc1 | – | – | – | 3 µM | 68% | 81% | 46% | – | – |
| C#CCN(Cc1nc2cc(C(F)(F)F)ccc2nc1-c1ccccc1)c1ccc(C(F)(F)F)cc1F | – | – | – | – | 61% | 110% | 87% | – | – |
| CCN(Cc1nc2cc(C(F)(F)F)ccc2nc1-c1ccccc1)c1ccc(OC)cc1 | – | – | – | 7 µM | 63% | 89% | 54% | – | – |
| COc1cc(N(C)Cc2nc3cc(C(F)(F)F)ccc3nc2-c2ccccc2)cc(OC)c1OC | – | – | – | 5 µM | 77% | 97% | 61% | – | – |
| C#CCN(Cc1nc2cc(C(F)(F)F)ccc2nc1-c1ccccc1)c1ccccc1Cl | – | – | – | 2 µM | 101% | 87% | 102% | – | – |
| CCOC(=O)Cc1ccc(N(CC)Cc2nc3cc(C(F)(F)F)ccc3nc2-c2ccccc2)cc1 | – | – | – | 3 µM | – | – | – | – | – |
| CCOC(=O)CC[C@H](NC(=O)c1ccc(N(C)Cc2nc3cc(C(F)(F)F)ccc3nc2-c2ccccc2)cc1)C(=O)OCC | – | – | – | 0.2 µM | – | – | – | – | – |
